Results from different studies.
Each line is one published result; the experiments were not run side by side.
Target: Aurora kinase A (AURKA, Homo sapiens, UniProt O14965)
Sequence (O14965 1-403, as in one of the studies): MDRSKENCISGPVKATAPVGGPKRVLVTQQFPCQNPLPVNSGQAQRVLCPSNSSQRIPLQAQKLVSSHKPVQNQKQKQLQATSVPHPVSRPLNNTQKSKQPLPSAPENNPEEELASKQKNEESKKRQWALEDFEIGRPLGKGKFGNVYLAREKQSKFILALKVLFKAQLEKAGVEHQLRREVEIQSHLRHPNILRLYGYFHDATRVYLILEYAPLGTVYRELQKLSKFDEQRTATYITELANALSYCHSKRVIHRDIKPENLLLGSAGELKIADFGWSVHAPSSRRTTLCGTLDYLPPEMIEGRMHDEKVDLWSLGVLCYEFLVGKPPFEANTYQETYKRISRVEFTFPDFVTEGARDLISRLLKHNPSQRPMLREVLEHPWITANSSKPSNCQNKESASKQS

| SMILES | assay | setting | remaining binding |
| --- | --- | --- | --- |
| CCC(=O)N[C@H]1CC[C@@H](C(=O)N(C)c2ccc(-c3nc4ccccc4o3)cc2)C1 | cell-free assay, competition with immobilised ligand | 1 µM | 43% |
| COc1cc(C(=O)N2CCC(N3CCN(C)CC3)CC2)ccc1Nc1ncc2c(n1)N(C)c1ccccc1C(=O)N2C | binding, competition with immobilised ligand | 10 µM | 1.2% |
| COc1cnc(Nc2cccc(S(N)(=O)=O)c2)nc1N1CCN(c2ccccc2)CC1 | binding, competition with immobilised ligand | 1 µM | 85% |
| CN(C)c1nccc(-c2cnc3ncccn23)n1 | binding | 1 µM | 49% |
| FC(F)(F)c1ccc2c(c1)nc(-c1cccnc1)n2C1CC1 | cell-free assay, competition with immobilised ligand | 1 µM | 98% |
| O=C(NCCCN1CCOCC1)c1ccc(Nc2nccc(-c3cc4ccccc4s3)n2)cc1 | binding, competition with immobilised ligand | 1 µM | 55% |
| N#Cc1ccccc1CSc1nnc2c(n1)[nH]c1ccccc12 | binding, competition with immobilised ligand | 10 µM | 100% |
| N[C@H]1CCN(c2nccc(-c3cnn4ncccc34)n2)C1 | binding | 1 µM | 97% |
| Nc1cnc(N2CCc3cc(S(=O)(=O)Nc4c(F)cc(Cl)cc4F)cc(N4CCCC4=O)c32)nc1 | cell-free assay, competition with immobilised ligand | 1 µM | 100% |
| CC1CCCN1c1nccc(-c2cnn3ncccc23)n1 (centres unmarked) | binding | 1 µM | 87% |
| COc1cnc(Nc2cccc(S(N)(=O)=O)c2)nc1N1CCN(c2ccccc2)C(=O)C1 | binding, competition with immobilised ligand | 1 µM | 80% |
| O=C(Nc1c[nH]nc1C(=O)NC1CCNCC1)c1cc(F)cc(F)c1 | binding, competition with immobilised ligand | 1 µM | 100% |
| C[C@@H]1CN(c2ccc3ncc(-c4ccc5[nH]nc(C6CC6)c5c4)n3n2)C[C@H](C)O1 | binding, competition with immobilised ligand | 50 nM | 87% |
| FC(F)(F)Oc1cccc(-c2cnc3ccc(-c4ccncc4)nn23)c1 | cell-free assay, competition with immobilised ligand | 5 µM | 91% |
| COCCOc1nc(-c2ccc(Cl)nc2)nc2c1CN(C(=O)c1ncn3ccccc13)CC2 | cell-free assay, competition with immobilised ligand | 0.1 µM | 81% |
| CC(C)(C)c1ccc(-c2nc(CBr)nn2-c2cccc(O)c2)cc1 | cell-free assay, competition with immobilised ligand | 10 µM | 91% |
| COc1cc(-c2cn(C3CCc4ccccc4N(CC(F)(F)F)C3=O)nn2)ccc1-n1ccc(C)n1 (centres unmarked) | cell-free assay, competition with immobilised ligand | 1 µM | 58% |
| O=C(c1ccc(Nc2nccc(-c3cc4ccccc4s3)n2)cc1)N1CCC(N2CCCC2)CC1 | binding, competition with immobilised ligand | 1 µM | 33% |
| CN(C(=O)c1ccccc1)c1cc(N(C)c2ccc3c(c2)CCc2ccc(C(=O)NCCN4CCOCC4)cc2C3=O)ccc1F | cell-free assay, competition with immobilised ligand | 1 µM | 100% |
| CN(CCCC(F)(F)F)c1nccc(-c2cnn3ncccc23)n1 | binding | 1 µM | 90% |
| O=C(Nc1cccnn1)N1CC(C/C=C/c2cncc(Oc3ccc(C(F)(F)F)cn3)n2)C1 | cell-free assay, competition with immobilised ligand | 1 µM | 100% |
| COc1ccnn2ncc(-c3ccnc(N(C)C)n3)c12 | binding | 1 µM | 93% |
| O=C(c1ccc(Nc2ncc(Cl)c(-c3cc4ccccc4s3)n2)cc1)N1CCC(N2CCCC2)CC1 | binding, competition with immobilised ligand | 1 µM | 9.2% |
| CSc1cccnc1N1CCN(Cc2nc3ccccc3[nH]2)CC1 | cell-free assay, competition with immobilised ligand | 1 µM | 74% |
| C[C@H]1CCN(c2nccc(-c3cnn4ncccc34)n2)C1 | binding | 1 µM | 91% |
| C=CC(=O)N1CCC(C(=O)NCC(=O)N2CCN(c3nc(-c4cnc(N)nc4C(F)F)nc(N4CCOCC4)n3)CC2)CC1 | binding, competition with immobilised ligand | 1 µM | 96% |
